Results published in article PMC12709667 (Journal of Clinical Pharmacology, 2025).

What was measured:
[1] = tested on: CYP2B6; type: in vitro ADME, human; details: up to 10 µM, three donors
[2] = biological target: CYP2C9 (Homo sapiens, UniProt P11712); assay: DDI perpetrator study: tolbutamide probe; type: in vivo; details: miricorilant 400 mg once daily as perpetrator
[3] = 28-day Good Laboratory Practice toxicology study; type: in vivo, mouse; details: mice
[4] = biological target: T1, CYP2C8 (Homo sapiens, UniProt P10632); assay: Cytochrome P450 inhibition; type: in vitro ADME
T1 sequence (P10632 1-490): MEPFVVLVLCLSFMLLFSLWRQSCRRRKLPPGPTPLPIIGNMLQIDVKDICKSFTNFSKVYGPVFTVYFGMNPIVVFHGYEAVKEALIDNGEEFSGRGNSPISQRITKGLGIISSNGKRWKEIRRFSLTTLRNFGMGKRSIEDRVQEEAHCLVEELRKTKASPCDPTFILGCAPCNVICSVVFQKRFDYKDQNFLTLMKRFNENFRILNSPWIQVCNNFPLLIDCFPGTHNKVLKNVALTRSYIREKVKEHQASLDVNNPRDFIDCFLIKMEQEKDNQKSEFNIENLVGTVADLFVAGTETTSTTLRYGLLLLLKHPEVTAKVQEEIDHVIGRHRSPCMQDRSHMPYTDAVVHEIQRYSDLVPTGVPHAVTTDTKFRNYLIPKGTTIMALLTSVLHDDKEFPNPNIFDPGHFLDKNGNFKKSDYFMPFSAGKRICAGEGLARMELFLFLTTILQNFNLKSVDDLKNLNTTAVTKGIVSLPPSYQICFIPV

[5] = [14C] ADME study in male albino CD1 mice; type: in vivo, mouse
In short: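 Male albino CD1 mice received one oral dose of 50 mg/kg (5 MBq/kg) [14C]-labelled test compound. Blood and plasma were counted for total radioactivity. Urine and faeces were collected for excretion balance, and plasma, urine and faeces were used for metabolite profiling.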

[6] = First-in-human study Part 3, 100-mg SDD tablet food effect; type: in vivo; details: plasma, oral, 200 mg; for AUC: AUC0‐last; for AUC / Cmax: single 200 mg dose of 100‐mg SDD tablets; for half-life: t1/2, single 200 mg dose of 100‐mg SDD tablets
[7] = tested on: liver fat; details: patients with presumed MASH; cited from earlier work
[8] = biological target: T2, BCRP (Homo sapiens, UniProt Q9UNQ0); assay: DDI perpetrator study: rosuvastatin probe; type: in vivo; details: miricorilant 400 mg once daily as perpetrator
T2 sequence (Q9UNQ0 1-655): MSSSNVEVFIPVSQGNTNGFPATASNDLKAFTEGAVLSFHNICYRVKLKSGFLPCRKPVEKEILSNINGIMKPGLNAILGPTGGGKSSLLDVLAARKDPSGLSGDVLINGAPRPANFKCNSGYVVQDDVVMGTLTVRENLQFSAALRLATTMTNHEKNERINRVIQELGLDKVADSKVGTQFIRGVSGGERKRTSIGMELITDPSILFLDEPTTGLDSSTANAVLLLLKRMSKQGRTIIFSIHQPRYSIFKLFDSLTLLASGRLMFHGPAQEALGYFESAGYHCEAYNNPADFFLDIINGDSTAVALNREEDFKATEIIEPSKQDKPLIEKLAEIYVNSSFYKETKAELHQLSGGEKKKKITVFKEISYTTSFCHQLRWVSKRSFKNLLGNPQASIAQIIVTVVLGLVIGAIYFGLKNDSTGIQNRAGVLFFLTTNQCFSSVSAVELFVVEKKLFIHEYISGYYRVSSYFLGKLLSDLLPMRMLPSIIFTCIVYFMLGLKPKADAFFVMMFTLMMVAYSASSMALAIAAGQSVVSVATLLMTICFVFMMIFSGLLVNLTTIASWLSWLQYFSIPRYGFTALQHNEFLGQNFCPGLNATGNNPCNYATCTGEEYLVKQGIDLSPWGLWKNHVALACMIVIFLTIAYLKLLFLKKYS

[9] = biological target: T3, UGT1A3 (Homo sapiens, UniProt P35503); assay: Phase 2 enzyme inhibition; type: in vitro ADME
T3 sequence (P35503 29-534): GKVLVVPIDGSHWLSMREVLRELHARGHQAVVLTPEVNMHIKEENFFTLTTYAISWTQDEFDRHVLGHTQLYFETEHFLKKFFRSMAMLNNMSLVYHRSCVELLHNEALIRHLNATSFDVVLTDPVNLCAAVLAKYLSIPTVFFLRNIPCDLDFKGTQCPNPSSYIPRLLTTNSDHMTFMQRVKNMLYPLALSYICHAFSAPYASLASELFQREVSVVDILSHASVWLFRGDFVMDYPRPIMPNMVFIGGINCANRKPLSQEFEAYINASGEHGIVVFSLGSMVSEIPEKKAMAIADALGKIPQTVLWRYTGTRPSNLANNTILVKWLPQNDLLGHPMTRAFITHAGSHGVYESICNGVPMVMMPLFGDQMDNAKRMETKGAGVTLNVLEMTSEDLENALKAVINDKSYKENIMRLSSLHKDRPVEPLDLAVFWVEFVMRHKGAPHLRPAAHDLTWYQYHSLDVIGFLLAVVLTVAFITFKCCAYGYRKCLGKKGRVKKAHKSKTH

[10] = biological target: T1, CYP2C8; assay: DDI perpetrator study: repaglinide probe; type: in vivo; details: miricorilant 400 mg once daily as perpetrator
[11] = tested on: CYP3A4; type: in vitro ADME, human; details: up to 10 µM
[12] = Clinical safety in phase 1 studies; type: in vivo, human
In short: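 Healthy adult subjects in phase 1 studies received oral single doses, or once-daily doses for up to 14 days, with placebo controls in some parts. They were housed in the clinical pharmacology unit from at least the day before dosing until ≥24 h after the last dose. Treatment-emergent adverse events were recorded and graded for intensity.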

[13] = tested on: CYP3A4; details: miricorilant 400 mg once daily as perpetrator
[14] = First-in-human study, multiple ascending dose; type: in vivo; details: for half-life: human, plasma, oral
[15] = repeated once‐daily dosing for up to 14 days
[16] = single‐dose studies, healthy subjects

Chain of CYP2C9 (P11712 whole entry): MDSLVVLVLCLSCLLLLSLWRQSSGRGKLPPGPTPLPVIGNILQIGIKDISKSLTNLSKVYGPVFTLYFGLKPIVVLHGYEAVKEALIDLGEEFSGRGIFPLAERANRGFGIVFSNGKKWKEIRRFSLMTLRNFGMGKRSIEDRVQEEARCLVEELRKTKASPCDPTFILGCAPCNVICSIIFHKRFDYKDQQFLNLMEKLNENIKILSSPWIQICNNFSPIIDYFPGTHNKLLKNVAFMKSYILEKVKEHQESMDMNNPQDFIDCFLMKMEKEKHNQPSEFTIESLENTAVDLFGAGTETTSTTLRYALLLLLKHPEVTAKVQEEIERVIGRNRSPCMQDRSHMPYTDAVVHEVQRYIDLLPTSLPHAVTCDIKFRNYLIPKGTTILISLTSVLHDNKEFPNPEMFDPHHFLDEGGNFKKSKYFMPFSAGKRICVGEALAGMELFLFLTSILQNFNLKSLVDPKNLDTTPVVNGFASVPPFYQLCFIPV

O=c1[nH]c(=O)c(Cc2cccc(C(F)(F)F)c2)c([C@H]2CC[C@H](c3ccccc3)CC2)[nH]1 [miricorilant]
induction of CYP2B6 [1]: no induction
clinical inhibition of CYP2C9 [2]: does not inhibit
adverse effects in 28‐day toxicology study [3]: No adverse effects
IC50 [4]: 7.5 µM
time dependence of CYP2C8 inhibition [4]: not time dependent
recovery of radioactivity ([5]; by 24 h postdose): quantitative recovery
elimination of radioactivity in urine ([5]; single oral 50 mg/kg): 0.13% ± 0.04%
fecal elimination of radioactivity ([5]; single oral 50 mg/kg): 98.7% ± 2.48%
share of total radioactivity in plasma ([5]; single oral 50 mg/kg): 69%
AUC ([6]; Fasted, geometric mean (%CV)): 1620 ng·h/mL
AUC ([6]; Fed, geometric mean (%CV)): 3560 ng·h/mL
Cmax ([6]; Fasted, geometric mean (%CV)): 105 ng/mL
Cmax ([6]; Fed, N = 6, geometric mean (%CV)): 184 ng/mL
half-life ([6]; Fasted, geometric mean (%CV)): 21.1 h
half-life ([6]; Fed, geometric mean (%CV)): 19.6 h
effect on liver fat [7]: rapid and substantial reduction of liver fat
clinical inhibition of BCRP [8]: moderate inhibitor
inhibition of UGT1A3 [9]: did not inhibit
clinical inhibition of CYP2C8 [10]: strong inhibitor
highest observed CYP3A4 induction ([11]; one of three donors, concentration-dependent): 6.5 fold
CYP3A4 induction ([11]; two of three donors): no indication of CYP3A4 induction
overall safety and tolerability ([12]; phase 1 studies): safe and well‐tolerated
intensity of TEAEs [12, 15]: mild or moderate
most commonly reported TEAE [12, 15]: headache
deaths or serious adverse events ([12]; repeated‐dose studies): no deaths or treatment‐emergent serious adverse events
discontinuation due to TEAEs [12, 16]: No subjects
intensity of TEAEs [12, 16]: mild or moderate
most commonly reported TEAE [12, 16]: headache
clinical inhibition of CYP3A4 [13]: does not inhibit
average increase in Cmax and AUC0‐last per doubling of the dose ([14]; 150, 450, 900 mg once daily, day 1): 1.92 fold
half-life [14]: ~20 h
half-life ([14]; 150 mg): 21.6 h
half-life ([14]; 450 mg): 21.2 h
half-life ([14]; 900 mg): 19.4 h
accumulation ratio for Cmax ([14]; repeated daily dosing (Discussion/Conclusions)): ≈ 1.5 fold
